From ChEMBL document CHEMBL4765368, “Structure guided design and synthesis of furyl thiazolidinedione derivatives as inhibitors of GLUT 1 and GLUT 4, and evaluation of their anti-leukemic potential” (Eur J Med Chem, 2020)
pIC50: −log10 of the molar value. Calls of active or inactive are those of the source. No cut-off for these calls is given here.

What was measured:
[1] = target: T1, Solute carrier family 2, facilitated glucose transporter member 4 (Homo sapiens) (UniProt P14672); test: Inhibition of transport activity of human GLUT4 expressed in hexose transporter deficient […] erg4 yeast cells assessed as reduction in transporter-mediated [14C]-hexose uptake into cells at 100 uM measured after 10 mins by scintillation counting method relative to control; type: cell-based
T1 sequence (whole entry): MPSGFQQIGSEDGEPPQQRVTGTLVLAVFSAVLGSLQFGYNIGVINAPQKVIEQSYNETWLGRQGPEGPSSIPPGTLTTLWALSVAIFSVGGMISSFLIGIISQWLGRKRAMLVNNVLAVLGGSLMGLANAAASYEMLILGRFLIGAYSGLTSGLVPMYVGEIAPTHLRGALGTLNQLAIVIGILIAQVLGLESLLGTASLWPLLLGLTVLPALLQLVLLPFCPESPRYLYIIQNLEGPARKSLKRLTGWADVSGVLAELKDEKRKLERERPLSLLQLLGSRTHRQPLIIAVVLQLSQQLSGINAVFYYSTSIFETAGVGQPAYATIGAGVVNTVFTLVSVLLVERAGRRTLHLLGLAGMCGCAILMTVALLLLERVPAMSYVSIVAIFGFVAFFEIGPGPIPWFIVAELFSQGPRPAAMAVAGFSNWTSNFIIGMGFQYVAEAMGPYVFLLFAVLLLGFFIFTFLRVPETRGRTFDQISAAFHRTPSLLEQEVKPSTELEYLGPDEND
In short: (§1)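 The hxt0 yeast strain expressing one human GLUT was grown at 30 °C and resuspended in PBS pH 7.4 at OD600 ~10. Uptake was started with 14C-glucose at 5 mM final (GLUT1, GLUT4) or 14C-fructose at 10 mM final (GLUT5). It was quenched after 10 min with ice-cold 0.1 M KPi/0.1 M LiCl pH 5.5, filtered and counted by scintillation. Compound at 100 μM with 1% DMSO; DMSO control and phloretin 200 μM (GLUT1/4) or MSNBA 100 μM (GLUT5) as references. Triplicates.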

[2] = target: T2, Solute carrier family 2, facilitated glucose transporter member 4 (Homo sapiens, UniProt P14672); test: Inhibition of transport activity of human GLUT4 expressed in hexose transporter deficient W4000fgy1 erg4 yeast cells assessed as reduction in transporter-mediated [14C]-hexose uptake into cells measured after 10 mins by scintillation counting method; type: cell-based
T2 sequence (P14672 whole entry): T1 sequence (whole entry)
In short: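 GLUT1 (VW4000fgy1) or GLUT4 (VW4000fgy1erg4) hxt0 yeast were grown on maltose and then glucose and resuspended in PBS pH 7.4 at OD600 ~10. Compound was used at 0.1–100 μM, final 1% DMSO. Uptake of 5 mM 14C-glucose over 10 min was stopped with ice-cold quench buffer, filtered and counted by scintillation. IC50 was taken from dose-response curves of three independent measurements.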

[3] = target: T3, Solute carrier family 2, facilitated glucose transporter member 1 (Homo sapiens) (UniProt P11166); test: Inhibition of transport activity of human GLUT1 expressed in hexose transporter deficient VW4000fgy1 yeast cells assessed as reduction in transporter-mediated [14C]-hexose uptake into cells by measuring relative activity at 100 uM measured after 10 mins by scintillation counting method relative to control; type: cell-based; set-up: scale not given: the % may be the effect or the level left; in short: as §1
T3 sequence (whole entry): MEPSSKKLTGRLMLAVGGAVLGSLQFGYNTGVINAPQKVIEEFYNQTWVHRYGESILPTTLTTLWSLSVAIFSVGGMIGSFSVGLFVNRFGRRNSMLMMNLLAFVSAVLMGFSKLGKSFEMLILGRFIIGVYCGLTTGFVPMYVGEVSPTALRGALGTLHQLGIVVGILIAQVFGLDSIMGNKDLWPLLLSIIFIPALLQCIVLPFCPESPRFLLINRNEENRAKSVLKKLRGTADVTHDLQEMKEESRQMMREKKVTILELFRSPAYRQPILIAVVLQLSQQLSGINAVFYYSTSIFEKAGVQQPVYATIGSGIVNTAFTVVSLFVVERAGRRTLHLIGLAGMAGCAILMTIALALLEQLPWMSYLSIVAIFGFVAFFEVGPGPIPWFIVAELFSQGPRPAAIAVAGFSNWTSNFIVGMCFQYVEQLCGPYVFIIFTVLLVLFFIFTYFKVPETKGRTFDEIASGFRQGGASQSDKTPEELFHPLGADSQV

CCRF-CEM [4] = test: Cytotoxicity against human CCRF-CEM cells assessed as reduction in cell viability measured after 48 hrs by Hoechst 33342/propidium iodide staining based imaging analysis; type: functional
In short: (§2)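 Cells were seeded at 10,000 per well (HS-27 at 3,000) in 10% FBS RPMI (leukemic lines) or DMEM (MDA-MB-231, HS-27). Compound in DMSO (1% v/v final) at 0.5–100 µM for 48 h. Hoechst 33342 and PI were added 2 h before automated imaging; dead cells were co-stained. Quadruplicates. CC50 was taken by linear interpolation between the two concentrations nearest 50% death.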

KCL-22 = test: Cytotoxicity against human KCL-22 cells assessed as reduction in cell viability measured after 48 hrs by Hoechst 33342/propidium iodide staining based imaging analysis; type: functional; in short: as §2
[5] = Selectivity index, ratio of CC50 for human HS27 cells to CC50 for human CCRF-CEM cells
In short: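 Ratio of HS-27 CC50 to CCRF-CEM CC50. Both came from Hoechst/PI differential nuclear staining imaging after 48 h exposure to 0.5–100 µM, in quadruplicate, with 10,000 CEM or 3,000 HS-27 cells/well. Each CC50 was estimated by linear interpolation between the two concentrations nearest 50% cell death.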

CCRF-CEM [6] = test: Induction of apoptosis in human CCRF-CEM cells assessed as necrotic cells at CC50 measured after 24 hrs by AnnexinV-FITC/propidium iodide staining based flow cytometry analysis relative to control; type: functional
In short: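 CCRF-CEM cells in RPMI with 10% FBS were seeded in 24-well plates, incubated overnight, given fresh medium, then treated for 24 h. Cells were PBS-washed, spun at 500 g for 5 min at 4 °C, and resuspended in ice-cold binding buffer. They were stained with annexin V-FITC and PI for 15 min on ice in the dark, then read by flow cytometry. Untreated cells were the negative control; triplicates.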

CCRF-CEM [7] = test: Cell cycle arrest in human CCRF-CEM cells assessed as decrease in accumulation at G2/M phase measured after 72 hrs by NIM-DAPI staining based flow cytometry; type: functional
In short: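 An asynchronous CEM culture was seeded at 100,000 cells/well in 1 mL complete RPMI and exposed to 10, 25 or 50 μM for 72 h. Controls were untreated cells, DMSO and hydrogen peroxide. Cells were pelleted at 262 g, resuspended, and stained with NIM-DAPI, which permeabilizes and stains DNA in one step. About 100,000 events per sample were read by flow cytometry. Triplicates.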

[8] = target: T3, Solute carrier family 2, facilitated glucose transporter member 1 (Homo sapiens); test: Inhibition of GLUT1 in human CCRF-CEM cells assessed as decrease in mTOR phosphorylation at 10 uM measured after 6 hrs by Western blot analysis; type: cell-based
In short: (§3)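 CEM cells were treated with 10 µM for 6 h. Untreated cells were the negative control and staurosporine the positive control. Cells were washed with cold PBS, lysed in Laemmli buffer with protease inhibitors, sonicated and quantified. Blots were blocked 45 min in PBS-Tween-5% milk, with primary antibody 3 h and secondary 1 h at room temperature.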

[9] = target: T3, Solute carrier family 2, facilitated glucose transporter member 1 (Homo sapiens); test: Inhibition of GLUT1 in human CCRF-CEM cells assessed as decrease in CDK2 phosphorylation at 10 uM measured after 6 hrs by Western blot analysis; type: cell-based; in short: as §3

Structure (SMILES) | inhibition [1] [%] | pIC50 [2] | Activity [3] [%] | CC50 (CCRF-CEM [4]) [µM] | CC50 (KCL-22) [µM] | Selectivity Index [5] | Activity (CCRF-CEM [6]) [%] | Activity (CCRF-CEM [7]) | inhibition [8] | inhibition [9]
O=C(CN1C(=O)S/C(=C/c2ccco2)C1=O)Nc1ccc(Cl)c(Cl)c1 | > 50 | 3.82 | 30 | 7.8 | 72.2 | > 12.8 | – | – | – | –
O=C(CN1C(=O)S/C(=C/c2ccco2)C1=O)Nc1nc2ccccc2s1 | > 50 | 5.17 | – | 1.7 | 15.3 | > 25.8 | 16.6 | Dose-dependent effect | Active | Active
